Laboratory results from ChEMBL document CHEMBL2434823, “Design, synthesis and biological activities of some 7-aminocephalosporanic acid derivatives” (Eur J Med Chem, 2013).
Active and inactive are the calls of the source. No cut-off for these calls is given here.

Tests used:
[1] = system: Yersinia pseudotuberculosis; test: Antimicrobial activity against Yersinia pseudotuberculosis ATCC 911; format: functional
In short: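 Compounds were dissolved in […] as 20.000 µg/mL stocks. Ampicillin (10 µg) was the reference antibacterial, and DMSO diluted 1:10 was the solvent control.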

Saccharomyces cerevisiae = test: Antimicrobial activity against Saccharomyces cerevisiae RSKK 251; format: functional
Candida albicans = test: Antimicrobial activity against Candida albicans ATCC 60193; format: functional
Staphylococcus aureus = test: Antimicrobial activity against Staphylococcus aureus ATCC 25923; format: functional
In short: (§1)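 Compound stocks were 20.000 µg/mL in hexane. DMSO diluted 1:10 served as the solvent control, and ampicillin was the reference drug.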

[2] = system: Mycolicibacterium smegmatis; test: Antimicrobial activity against Mycobacterium smegmatis ATCC 607; format: functional
Pseudomonas aeruginosa = test: Antimicrobial activity against Pseudomonas aeruginosa ATCC 43288; format: functional; in short: as §1
Enterococcus faecalis = test: Antimicrobial activity against Enterococcus faecalis ATCC 29212; format: functional; in short: as §1
Bacillus cereus [3] = test: Antimicrobial activity against Bacillus cereus 702 Roma; format: functional; in short: as §1
[4] = molecular target: Urease (Canavalia ensiformis) (UniProt P07374); test: Inhibition of jack bean urease using urea as substrate assessed as ammonia production at 250 ug/ml after 15 mins relative to control
Sequence of Urease (Canavalia ensiformis) (P07374 whole entry, looked up): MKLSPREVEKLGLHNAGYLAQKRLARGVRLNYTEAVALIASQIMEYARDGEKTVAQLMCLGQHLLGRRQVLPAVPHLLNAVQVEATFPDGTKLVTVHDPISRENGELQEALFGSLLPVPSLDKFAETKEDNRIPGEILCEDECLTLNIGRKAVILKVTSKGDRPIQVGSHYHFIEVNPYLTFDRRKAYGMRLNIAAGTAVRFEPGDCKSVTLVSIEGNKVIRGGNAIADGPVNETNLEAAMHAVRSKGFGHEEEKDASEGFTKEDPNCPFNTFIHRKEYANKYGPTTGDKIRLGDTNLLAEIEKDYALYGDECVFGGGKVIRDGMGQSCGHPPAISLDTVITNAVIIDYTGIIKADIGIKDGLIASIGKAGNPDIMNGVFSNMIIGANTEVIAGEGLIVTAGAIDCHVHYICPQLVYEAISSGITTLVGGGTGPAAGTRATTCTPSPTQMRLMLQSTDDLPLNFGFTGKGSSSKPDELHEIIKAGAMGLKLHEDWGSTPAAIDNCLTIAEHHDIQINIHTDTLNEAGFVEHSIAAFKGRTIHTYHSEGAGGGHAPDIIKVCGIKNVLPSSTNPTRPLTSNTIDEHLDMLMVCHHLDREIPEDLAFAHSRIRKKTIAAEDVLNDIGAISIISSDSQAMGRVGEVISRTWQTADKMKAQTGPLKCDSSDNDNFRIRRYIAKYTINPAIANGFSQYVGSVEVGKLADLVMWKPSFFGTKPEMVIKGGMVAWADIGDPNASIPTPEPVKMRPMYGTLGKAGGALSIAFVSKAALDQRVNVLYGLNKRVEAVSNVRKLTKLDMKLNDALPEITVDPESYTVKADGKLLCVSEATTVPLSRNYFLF
In short: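 Jack bean urease in pH 8.2 buffer (100 mM urea, 0.01 M K2HPO4, 1 mM EDTA, 0.01 M LiCl) was incubated with compound for 15 min at room temperature. Ammonia was measured by the indophenol method (phenol/nitroprusside, then NaOH/NaOCl) at A625 after 20 min. Inhibition % = 100 − (OD test/OD control)×100. […] Thiourea was the standard.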

[5] = Inhibition of Bacillus cereus metallo beta-lactamase assessed as nitrocefin substrate hydrolysis after 20 mins
In short: (§2)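 Commercial B. cereus metallo-β-lactamase (1.5 µM solution) was combined with nitrocefin (150 µM solution) and compound in 25 mM PIPES pH 7.0 containing 100 µM ZnSO4. A486 was read continuously for 20 min at 37 °C. Residual activity was taken relative to the no-inhibitor control, in triplicate. Screening used 1 mM final; IC50 came from a concentration series. HgCl2 was the positive control.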

Bacillus cereus [6] = test: Inhibition of Bacillus cereus metallo beta-lactamase assessed as nitrocefin substrate hydrolysis at 1 mM after 20 mins; in short: as §2

O=S(=O)(Cl)c1ccc(NC(=S)NCc2ccccc2)cc1
inhibition zone (IZ) [1]: 25 mm
inhibition zone (IZ) (Saccharomyces cerevisiae): 8 mm
inhibition zone (IZ) (Candida albicans): 8 mm
inhibition zone (IZ) (Staphylococcus aureus): 30 mm
inhibition zone (IZ) [2]: 17 mm
inhibition zone (IZ) (Pseudomonas aeruginosa): 20 mm
inhibition zone (IZ) (Enterococcus faecalis): 16 mm
inhibition zone (IZ) (Bacillus cereus [3]): 18 mm

O=S(=O)(Cl)c1ccc(/N=c2/oc(-c3ccc(Cl)cc3)cn2Cc2ccccc2)cc1
inhibition zone (IZ) [1]: inactive
inhibition zone (IZ) (Saccharomyces cerevisiae): 10 mm
inhibition zone (IZ) (Candida albicans): 8 mm
inhibition zone (IZ) (Staphylococcus aureus): 18 mm
inhibition zone (IZ) [2]: 12 mm
inhibition zone (IZ) (Pseudomonas aeruginosa): inactive
inhibition zone (IZ) (Enterococcus faecalis): 8 mm
inhibition [4]: 21%
inhibition zone (IZ) (Bacillus cereus [3]): 6 mm

O=C(Cl)CN1CCN(c2ccc([N+](=O)[O-])cc2F)CC1
inhibition zone (IZ) [1]: inactive
inhibition zone (IZ) (Saccharomyces cerevisiae): 30 mm
inhibition zone (IZ) (Candida albicans): 15 mm
inhibition zone (IZ) (Staphylococcus aureus): 15 mm
inhibition zone (IZ) [2]: inactive
inhibition zone (IZ) (Pseudomonas aeruginosa): inactive
inhibition zone (IZ) (Enterococcus faecalis): 8 mm
inhibition [4]: 25%
inhibition zone (IZ) (Bacillus cereus [3]): 8 mm

O=S(=O)(Cl)c1ccc(/N=c2/sc(-c3ccc(Cl)cc3)cn2Cc2ccccc2)cc1
inhibition zone (IZ) [1]: inactive
inhibition zone (IZ) (Saccharomyces cerevisiae): 20 mm
inhibition zone (IZ) (Candida albicans): 10 mm
inhibition zone (IZ) (Staphylococcus aureus): 16 mm
inhibition zone (IZ) [2]: 10 mm
inhibition zone (IZ) (Pseudomonas aeruginosa): inactive
inhibition zone (IZ) (Enterococcus faecalis): 18 mm
inhibition zone (IZ) (Bacillus cereus [3]): 6 mm

CN[C@@H]1[C@H](O[C@H]2[C@H](O[C@H]3[C@H](O)[C@@H](O)[C@H](N=C(N)N)[C@@H](O)[C@@H]3N=C(N)N)O[C@@H](C)[C@]2(O)C=O)O[C@@H](CO)[C@H](O)[C@H]1O [STREPTOMYCIN]
inhibition zone (IZ) [2]: 35 mm

CC(=O)OCC1=C(C(=O)O)N2C(=O)[C@@H](NS(=O)(=O)c3ccc(NC(=S)NCc4ccccc4)cc3)[C@H]2SC1
inhibition zone (IZ) [1]: 8 mm
inhibition zone (IZ) (Saccharomyces cerevisiae): 10 mm
inhibition zone (IZ) (Candida albicans): 8 mm
inhibition zone (IZ) (Staphylococcus aureus): 15 mm
inhibition zone (IZ) [2]: 16 mm
inhibition zone (IZ) (Pseudomonas aeruginosa): 6 mm
inhibition zone (IZ) (Enterococcus faecalis): 10 mm
inhibition zone (IZ) (Bacillus cereus [3]): 8 mm

MERCURIC CHLORIDE [listing 1 of 2 here]
IC50 [5]: 93 µM

Nc1ccc(S(=O)(=O)Cl)cc1
inhibition zone (IZ) [1]: 12 mm
inhibition zone (IZ) (Saccharomyces cerevisiae): 20 mm
inhibition zone (IZ) (Candida albicans): 13 mm
inhibition zone (IZ) (Staphylococcus aureus): 18 mm
inhibition zone (IZ) [2]: 10 mm
inhibition zone (IZ) (Pseudomonas aeruginosa): 28 mm
inhibition zone (IZ) (Enterococcus faecalis): 12 mm
inhibition zone (IZ) (Bacillus cereus [3]): 15 mm

CC(=O)OCC1=C(C(=O)O)N2C(=O)[C@@H](NS(=O)(=O)c3ccc(/N=c4/sc(-c5ccc(Cl)cc5)cn4-c4ccccc4)cc3)[C@H]2SC1
inhibition zone (IZ) [1]: 6 mm
inhibition zone (IZ) (Saccharomyces cerevisiae): 14 mm
inhibition zone (IZ) (Candida albicans): 10 mm
inhibition zone (IZ) (Staphylococcus aureus): inactive
inhibition zone (IZ) [2]: 16 mm
inhibition zone (IZ) (Pseudomonas aeruginosa): 6 mm
inhibition zone (IZ) (Enterococcus faecalis): inactive
inhibition [4]: 15%
inhibition zone (IZ) (Bacillus cereus [3]): 8 mm

CC(=O)OCC1=C(C(=O)O)N2C(=O)[C@@H](NS(=O)(=O)c3ccc(/N=C4/SC(=O)CN4Cc4ccccc4)cc3)[C@H]2SC1
inhibition zone (IZ) [1]: 8 mm
inhibition zone (IZ) (Saccharomyces cerevisiae): 18 mm
inhibition zone (IZ) (Candida albicans): 10 mm
inhibition zone (IZ) (Staphylococcus aureus): 22 mm
inhibition zone (IZ) [2]: 16 mm
inhibition zone (IZ) (Pseudomonas aeruginosa): 8 mm
inhibition zone (IZ) (Enterococcus faecalis): 10 mm
inhibition zone (IZ) (Bacillus cereus [3]): 8 mm

MERCURIC CHLORIDE [listing 2 of 2 here]
inhibition (Bacillus cereus [6]): 76%

CC(=O)OCC1=C(C(=O)O)N2C(=O)[C@@H](NS(=O)(=O)c3ccc(NC(=O)NCc4ccccc4)cc3)[C@H]2SC1
inhibition zone (IZ) [1]: 10 mm
inhibition zone (IZ) (Saccharomyces cerevisiae): 10 mm
inhibition zone (IZ) (Candida albicans): 10 mm
inhibition zone (IZ) (Staphylococcus aureus): 18 mm
inhibition zone (IZ) [2]: 14 mm
inhibition zone (IZ) (Pseudomonas aeruginosa): 8 mm
inhibition zone (IZ) (Enterococcus faecalis): 10 mm
inhibition zone (IZ) (Bacillus cereus [3]): 10 mm

O=C(NCc1ccccc1)Nc1ccc(S(=O)(=O)Cl)cc1
inhibition zone (IZ) [1]: 25 mm
inhibition zone (IZ) (Saccharomyces cerevisiae): 20 mm
inhibition zone (IZ) (Candida albicans): 18 mm
inhibition zone (IZ) (Staphylococcus aureus): 30 mm
inhibition zone (IZ) [2]: 15 mm
inhibition zone (IZ) (Pseudomonas aeruginosa): 20 mm
inhibition zone (IZ) (Enterococcus faecalis): 16 mm
inhibition [4]: 23%
inhibition zone (IZ) (Bacillus cereus [3]): 18 mm

CC(=O)OCC1=C(C(=O)O)N2C(=O)[C@@H](NS(=O)(=O)c3ccc(N)cc3)[C@H]2SC1
inhibition zone (IZ) [1]: 12 mm
inhibition zone (IZ) (Saccharomyces cerevisiae): 20 mm
inhibition zone (IZ) (Candida albicans): 14 mm
inhibition zone (IZ) (Staphylococcus aureus): 20 mm
inhibition zone (IZ) [2]: 12 mm
inhibition zone (IZ) (Pseudomonas aeruginosa): 30 mm
inhibition zone (IZ) (Enterococcus faecalis): 16 mm
inhibition [4]: 1%
inhibition zone (IZ) (Bacillus cereus [3]): 18 mm

O=S(=O)(Cl)c1ccc(/N=c2/sc(-c3ccc(Cl)cc3)cn2-c2ccccc2)cc1
inhibition zone (IZ) [1]: inactive
inhibition zone (IZ) (Saccharomyces cerevisiae): 22 mm
inhibition zone (IZ) (Candida albicans): 10 mm
inhibition zone (IZ) (Staphylococcus aureus): 18 mm
inhibition zone (IZ) [2]: 12 mm
inhibition zone (IZ) (Pseudomonas aeruginosa): inactive
inhibition zone (IZ) (Enterococcus faecalis): 8 mm
inhibition [4]: 3%
inhibition zone (IZ) (Bacillus cereus [3]): 8 mm

CC(=O)OCC1=C(C(=O)O)N2C(=O)[C@@H](NS(=O)(=O)c3ccc(NC(=S)Nc4ccccc4)cc3)[C@H]2SC1
inhibition zone (IZ) [1]: 10 mm
inhibition zone (IZ) (Saccharomyces cerevisiae): 22 mm
inhibition zone (IZ) (Candida albicans): 14 mm
inhibition zone (IZ) (Staphylococcus aureus): 18 mm
inhibition zone (IZ) [2]: 18 mm
inhibition zone (IZ) (Pseudomonas aeruginosa): 8 mm
inhibition zone (IZ) (Enterococcus faecalis): 10 mm
inhibition zone (IZ) (Bacillus cereus [3]): 12 mm

CC(=O)OCC1=C(C(=O)O)N2C(=O)[C@@H](NS(=O)(=O)c3ccc([N+](=O)[O-])cc3)[C@H]2SC1
inhibition zone (IZ) [1]: inactive
inhibition zone (IZ) (Saccharomyces cerevisiae): inactive
inhibition zone (IZ) (Candida albicans): inactive
inhibition (Bacillus cereus [6]): 18%
inhibition zone (IZ) (Staphylococcus aureus): 23 mm
inhibition zone (IZ) [2]: inactive
inhibition zone (IZ) (Enterococcus faecalis): 6 mm
inhibition [4]: 28%
inhibition zone (IZ) (Bacillus cereus [3]): 8 mm

CC(=O)OCC1=C(C(=O)O)N2C(=O)[C@@H](NS(=O)(=O)c3ccc(NC(=O)Nc4ccccc4)cc3)[C@H]2SC1
inhibition zone (IZ) [1]: 8 mm
inhibition zone (IZ) (Saccharomyces cerevisiae): 8 mm
inhibition zone (IZ) (Candida albicans): 8 mm
inhibition zone (IZ) (Staphylococcus aureus): 15 mm
inhibition zone (IZ) [2]: 10 mm
inhibition zone (IZ) (Pseudomonas aeruginosa): 6 mm
inhibition zone (IZ) (Enterococcus faecalis): 8 mm
inhibition zone (IZ) (Bacillus cereus [3]): 10 mm

O=S(=O)(Cl)c1ccc(NC(=S)Nc2ccccc2)cc1
inhibition zone (IZ) [1]: inactive
inhibition zone (IZ) (Saccharomyces cerevisiae): 15 mm
inhibition zone (IZ) (Candida albicans): 8 mm
inhibition zone (IZ) (Staphylococcus aureus): 6 mm
inhibition zone (IZ) [2]: inactive
inhibition zone (IZ) (Pseudomonas aeruginosa): inactive
inhibition zone (IZ) (Enterococcus faecalis): inactive
inhibition [4]: 21%
inhibition zone (IZ) (Bacillus cereus [3]): inactive

O=C1CN(Cc2ccccc2)/C(=N\c2ccc(S(=O)(=O)Cl)cc2)S1
inhibition zone (IZ) [1]: inactive
inhibition zone (IZ) (Saccharomyces cerevisiae): 18 mm
inhibition zone (IZ) (Candida albicans): 10 mm
inhibition zone (IZ) (Staphylococcus aureus): 18 mm
inhibition zone (IZ) [2]: 12 mm
inhibition zone (IZ) (Pseudomonas aeruginosa): inactive
inhibition zone (IZ) (Enterococcus faecalis): 10 mm
inhibition zone (IZ) (Bacillus cereus [3]): 10 mm
